The source of these data is ChEMBL document CHEMBL4017487, “Design and Synthesis of γ- and δ-Lactam M1 Positive Allosteric Modulators (PAMs): Convulsion and Cholinergic Toxicity of an M1-Selective PAM with Weak Agonist Activity” (J Med Chem, 2017).

SMILES strings stand for the structures. Residue numbers refer to the chain shown, from its start. Bounds are passed on as bounds.

One data set has as its system MDR1. In words: Efflux ratio of permeability from basolateral to apical side over apical to basolateral side in MDCK1 cells expressing MDR1. In kind it is ADME, cell-based, Canis lupus familiaris. The settings on record: dog, MDCK-MDR1. In short, it runs like this: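 MDCKI-MDR1 cells (MDCK epithelial line transfected with MDR1/P-gp; from the NIH). Permeability measured as a rate in 10−6 cm/s in both directions; value is the BA/AB ratio.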

Data set [1] can be described thus: Unbound plasma concentration in iv or po dosed mouse. In kind it is ADME, organism-based.
Data set [2] addresses T1, Muscarinic acetylcholine receptor M4 (Homo sapiens, UniProt P08173).
T1 sequence (P08173 whole entry): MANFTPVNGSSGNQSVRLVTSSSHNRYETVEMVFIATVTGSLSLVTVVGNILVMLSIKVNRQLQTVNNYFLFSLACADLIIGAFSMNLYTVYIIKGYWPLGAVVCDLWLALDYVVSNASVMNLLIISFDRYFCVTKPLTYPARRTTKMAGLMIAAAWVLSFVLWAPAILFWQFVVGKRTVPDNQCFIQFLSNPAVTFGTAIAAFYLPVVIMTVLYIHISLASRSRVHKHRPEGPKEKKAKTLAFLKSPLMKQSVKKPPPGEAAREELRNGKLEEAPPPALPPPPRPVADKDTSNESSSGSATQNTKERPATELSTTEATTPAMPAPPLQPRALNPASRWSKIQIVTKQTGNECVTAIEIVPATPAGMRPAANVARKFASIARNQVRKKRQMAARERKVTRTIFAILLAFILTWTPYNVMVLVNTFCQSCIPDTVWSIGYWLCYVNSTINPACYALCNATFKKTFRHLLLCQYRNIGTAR
In words: Agonist activity at human muscarinic acetylcholine receptor M4 expressed in CHO cells assessed as increase in cAMP accumulation after 2 hrs by cAMP-Glo assay. In kind it is cell-based. The method, boiled down:
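Recombinant functional human M2–M5 assays, each run in agonist and PAM modes at concentrations up to 10 μM.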
For orientation: Cyclic AMP is a second messenger, typically raised through Gs and lowered through Gi signalling.

The target of data set [3] is T2, Muscarinic acetylcholine receptor M1 (Rattus norvegicus, UniProt P08482).
T2 sequence (P08482 whole entry): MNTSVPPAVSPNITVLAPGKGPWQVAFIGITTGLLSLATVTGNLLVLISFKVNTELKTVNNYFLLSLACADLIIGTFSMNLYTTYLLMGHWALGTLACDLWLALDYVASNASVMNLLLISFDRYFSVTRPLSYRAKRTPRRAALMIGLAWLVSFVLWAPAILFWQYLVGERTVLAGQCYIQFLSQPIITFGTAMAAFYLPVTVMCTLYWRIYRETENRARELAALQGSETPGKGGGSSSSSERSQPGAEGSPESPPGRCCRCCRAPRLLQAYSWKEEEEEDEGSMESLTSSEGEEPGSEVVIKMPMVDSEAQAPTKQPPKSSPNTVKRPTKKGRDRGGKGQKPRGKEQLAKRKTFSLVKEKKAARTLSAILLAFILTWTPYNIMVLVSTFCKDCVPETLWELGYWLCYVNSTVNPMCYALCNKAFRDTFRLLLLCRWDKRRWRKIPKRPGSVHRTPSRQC
In words: Positive allosteric modulation of muscarinic acetylcholine receptor M1 in Sprague-Dawley rat brain hippocampal slices assessed as increase in carbachol-induced firing rate at CA1 pyramidal neurons after 10 mins by electrophysiology method. In short, it runs like this:
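Rat hippocampal slices; spontaneous action potentials recorded from CA1 pyramidal neurons, read as spike rate. Agonist mode has no carbachol; PAM mode uses an EC20 level of carbachol. Top concentration tested was 3 μM.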

Data set [4] concerns the target T3, Muscarinic acetylcholine receptor M1 (Homo sapiens, UniProt P11229).
T3 sequence (P11229 whole entry): T2 sequence (P08482 whole entry) with V5A, S254T, S309P, K320R, G337A, V413I
In words: Positive allosteric modulation of human muscarinic acetylcholine receptor M1 expressed in CHO cells assessed as increase in acetylcholine-induced calcium mobilization by measuring functional co-operativity with acetylcholine preincubated for 10 mins followed by acetylcholine addition by Fluo-8-AM dye based FLIPR assay. The class given is ADME, cell-based. In short, it runs like this:
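In FLIPR calcium-mobilization data, ACh concentration–response curves with and without test compound were fitted with the Black/Leff operational model. α gives the change in receptor affinity for ACh, and β gives the change in efficacy, the functional cooperativity.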

The test system of the next data set is Mus musculus. Kind of data set: In vivo agonist activity at muscarinic acetylcholine receptor M1 in C57BL/6 mouse assessed as increase in IP1 accumulation in striatum at 1 to 10 mg/kg, sc measured after 2 hrs. In kind it is organism-based. In short, it runs like this: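 C57BL/6 mice dosed with compound or vehicle, then ex vivo striatal IP1 and free brain concentration (Cb,u) measured. Data points are individual mice.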

Data set [5] concerns Rattus norvegicus. Kind of data set: Cholinergic toxicity in rat at 1 to 5 mg/kg, po administered as single dose. In kind it is organism-based. The settings on record: in vivo. In short, it runs like this:
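Rat single oral dose escalation, 3/sex/dose. 1 and 5 mg/kg as a 0.5% methylcellulose suspension; 15 and 45 mg/kg as a nanosuspension (1.25% w/v hydroxypropyl cellulose SL, 0.05% docusate sodium in water).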

Data set [6] relates to Rattus norvegicus. In words: Toxicity in rat assessed as convulsions at 45 mg/kg, po administered as single dose after 1 to 6 hrs. In kind it is organism-based. The settings on record: in vivo.
Data set [7] concerns Canis familiaris. In words: Cholinergic toxicity in dog assessed as soft stool at 5 mg/kg, po administered as single dose using spray dried dispersion formulation after 1.5 hrs. In kind it is organism-based, Canis lupus familiaris. The settings on record: in vivo. In short, it runs like this:
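Dog single oral dose escalation: 1/sex at 5 mg/kg for each formulation; 1 female at 15 mg/kg. Spray-dried dispersion: 23% drug loading with 0.5% methylcellulose and 100 mM citrate buffer. Clinical signs timed in approximate hours postdose; unbound plasma Cmax.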

The subject of data set [8] is Canis familiaris. In words: Cholinergic toxicity in dog assessed as emesis at 5 mg/kg, po administered as single dose using shydroxypropyl cellulose/docusate sodium formulation after 0.5 to 1.3 hrs. The class given is organism-based, Canis lupus familiaris. The settings on record: in vivo. The method, boiled down:
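Single-dose oral dose-escalation study, 1 dog/sex/dose. The 5 mg/kg dose was given as a nanosuspension in hydroxypropyl cellulose SL with 0.05% docusate sodium in purified water. Cholinergic clinical signs were recorded at approximate hours postdose, alongside unbound plasma Cmax.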

As a reminder, the efflux ratio is a quotient of directional permeabilities that is used to spot active efflux. As a reminder, the fraction unbound is the share of the substance not bound to proteins or other matrix. A lower fraction unbound goes with extensive binding. Usually EC50 stands for the concentration at which the effect is half-maximal. In the case of `Cc1cc2c(cc1Cc1ccc(-c3cocn3)cc1)C(=O)N([C@H]1CCOC[C@@H]1O)C2`, the efflux ratio in the data set with MDR1 was 11. For the same molecule, in data set [1], the fraction unbound was 0.013. The EC50 in [2] was > 10 µM. Further, the Activity entry in data set [3] is given as “Dose-dependent effect”; in the data set on Mus musculus it was “Active”; in the data set with Rattus norvegicus [5] it was “Non-Toxic”; in the data set on Rattus norvegicus [6] it was “Toxic”; in the data set on Canis familiaris [7], “Toxic”; with Canis familiaris [8] it was “Toxic”. Also, in data set [4], the “log(activity)” value is 2.3.
